Screens as filed in PubChem BioAssay.
LMPTP block – LMPTP phosphatase inhibitors, primary screen, biochemical, fluorescence intensity, uHTS | actives 0.22% (n = 360,000) | inhibition, % at 20 µM | recombinant LMPTP-A, OMFP fluorogenic substrate | Low molecular weight phosphotyrosine protein phosphatase (Homo sapiens), P24666 | AID 651560, 2012;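 active = compounds that cut the enzyme signal by at least half of the control window in the single-dose screen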
Target sequence (P24666 whole entry, looked up): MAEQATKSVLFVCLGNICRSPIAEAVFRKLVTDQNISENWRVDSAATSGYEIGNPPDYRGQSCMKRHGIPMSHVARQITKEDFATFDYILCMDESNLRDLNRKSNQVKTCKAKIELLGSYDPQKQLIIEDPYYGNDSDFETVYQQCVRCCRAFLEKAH
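test system = LMPTP-A | amount = 0.625 nM LMPTP-A final | reagent = fluorogenic phosphatase substrate OMFP at 400 µM final | incubation = 50 min at room temperature | benchmarks = no-enzyme low control, uninhibited high control | medium = Bis-Tris pH 6.0, DTT, detergent | signal = fluorescence intensity of OMFP turnover product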
CFTR F508del cor – F508del CFTR correction, initial screen, CFBE line, single point | CFBE cells, YFP halide quenching; stimulated with forskolin plus potentiator P3; % fluorescence drop versus neutral controls | activity (quench increase), % at 7.58 µM | actives 0.36% (n = 350,000);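 active = mean added fluorescence quench of at least 8% versus neutral control, with both replicates also reaching 8%; inconclusive = only one of the mean or replicate conditions met; inactive = mean below 8% and not both replicates reaching 8%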;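 also: cells transiently co-express mutant CFTR-F508del with the halide-sensitive YFP; corrector assay measuring rescue of mutant channel to the surface after 24 h compound exposure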
SUMO1 PPI mod – modulators of SUMO1 protein-protein interactions, primary screen, biochemical, uHTS. SUMO1 binding to a labelled peptide, TR-FRET, 1 h. inhibition, % at 20 µM. actives 0.33% (n = 360,000). AID 602429, 2012; in the data active = inhibition above about 37%
Target sequence (P63165 whole entry, looked up): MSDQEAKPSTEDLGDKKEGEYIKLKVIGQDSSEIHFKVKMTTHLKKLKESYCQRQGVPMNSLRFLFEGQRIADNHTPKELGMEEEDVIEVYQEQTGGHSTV
DNMT1 inh – human DNMT1 methyltransferase inhibitors, primary screen, biochemical, molecular beacon, fluorescence, HinP1I cleavage, uHTS. DNA (cytosine-5)-methyltransferase 1 (Homo sapiens), P26358. inhibition (reported as % activation of signal), % at 10 µM. actives 0.83% (n = 360,000). AID 588458, 2011; in the data active = inhibition above about 50%
STEP inh – STEP phosphatase inhibitors, primary screen, biochemical, fluorescence intensity, uHTS. recombinant STEP, OMFP fluorogenic substrate. inhibition, % at 20 µM. actives 0.25% (n = 360,000);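 active = inhibition at 20 µM, scaled per plate between control wells, above about 37%, limit read from the data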
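Also added – OMFP at 25 µM · Test system – STEP tyrosine phosphatase · Technique – FITC-channel fluorescence of OMFP product · Schedule – 20 min at room temperature, dark · Evaluation – control-normalized % inhibition with plate pattern correction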
Scp-1 inhibitor – Scp-1 phosphatase inhibitors, primary screen, biochemical, colorimetric, uHTS; Carboxy-terminal domain RNA polymerase II polypeptide A small phosphatase 1 (Homo …; Recombinant Scp1, phosphopeptide, malachite green phosphate absorbance; inhibition, % at 20 µM; actives 0.88% (n = 340,000);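 active = inhibition above about 50% at 20 µM, limit read from the data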
Target sequence (Q9GZU7 76-261 limits assumed): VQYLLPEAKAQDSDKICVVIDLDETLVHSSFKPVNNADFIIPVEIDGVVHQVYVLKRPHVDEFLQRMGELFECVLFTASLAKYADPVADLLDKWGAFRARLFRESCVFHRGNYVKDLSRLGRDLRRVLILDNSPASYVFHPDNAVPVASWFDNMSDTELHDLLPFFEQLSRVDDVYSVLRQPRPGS
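System: SCP-1 catalytic domain; Reagent: Phospho 17-mer peptide substrate; Doses: one concentration, 20 µM, with 1.0% DMSO; Incubation: 45 min room-temperature reaction, 5 min colour, 30 min stabiliser; Signal: Phosphate-binding colour reagent, absorbance read at 630 nm.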
Numbers stand for hits; n = inactive; u = inconclusive; x = no result shown. A selection: hits, their analogues and other compounds. The true share with any hit is near 1.6%.

SMILES | LMPTP block | CFTR F508del cor | SUMO1 PPI mod | DNMT1 inh | STEP inh | Scp-1 inhibitor
CC(C)Nc1ccc(Nc2ccnc3cc4ccccc4cc23)cc1 | n | 27 | n | 66 | n | n
COc1ccc(O)c(/C=N/NC(=O)c2ccc(OCc3cccc(Br)c3)cc2)c1 | n | x | n | 52 | n | 96
CCCCNc1ccc2c3c(cccc13)C(=O)N(CCCC)C2=O | n | n | n | 61 | n | n
CC(C(=O)O)N(C(=O)c1ccccc1)c1ccc(F)cc1 (stereo unspecified) | n | 10 | n | n | n | n
O=C(COc1ccccc1)NC1C(=O)N2C(C(=O)O)=C(Cl)CSC12 (stereo unspecified) | n | n | n | n | n | n
NS(=O)(=O)c1ccc(N/N=C/c2ccc(O)c(O)c2O)c([N+](=O)[O-])c1 | 65.2 | n | n | n | n | n
COc1ccc2c3c([nH]c2c1)[C@@H](CO)N(C(=O)Nc1ccc(F)cc1)CC31CN(Cc2cc(-c3ccccc3)on2)C1 | x | n | x | x | x | x
Cc1nn(C)c(C)c1N1C(=O)c2cccc3c(N)ccc(c23)C1=O | n | x | n | 93 | n | n
O=c1c2c([N+](=O)[O-])cc([N+](=O)[O-])cc2sn1Cc1ccccc1 | n | n | n | n | n | n
COc1ccc(NC(=O)c2ccc(OCC3CCCO3)cc2)cc1Cl (stereo unspecified) | n | n | n | n | n | n
CCC(C)[C@@H](CN)NCC1(c2ccccc2)CC1 (stereo partly specified) | n | n | 37.1 | n | n | n
CCCCCCc1cc2cc(-c3nnc(-c4ccccc4O)o3)c(=O)oc2cc1O | n | x | n | 87 | n | n
O=C(Nc1nc(-c2ccccc2)cs1)C1CCCN(S(=O)(=O)c2ccccc2)C1 (stereo unspecified) | n | x | 42.3 | n | n | n
CC=Cc1ccc2n(c1=O)C[C@H]1[C@H](CO)[C@@H](C(=O)N3CCC(Cc4ccccc4)CC3)N(CC)[C@@H]21 (mixture of isomers) | x | n | x | x | x | x
O=C(O)CN1CCN(CC(=O)O)CCN(CC(=O)O)CCN(CC(=O)O)CC1 | n | n | n | n | n | n
O=C(C[C@@H]1CC[C@H](NC(=O)c2ccc(F)cc2)[C@H](CO)O1)NCCc1ccccc1 | x | n | x | x | x | x
CC(/C=C1\SC(=S)N(CCCC(=O)Nc2ccc(C(=O)O)cc2)C1=O)=C\c1ccccc1 | 49 | x | n | n | n | n
C[C@@H]1CN([C@@H](C)CO)C(=O)c2cc(NS(=O)(=O)c3ccccc3)ccc2O[C@@H]1CN(C)Cc1ccc2c(c1)OCO2 | x | n | x | x | x | x
COc1ccc2nc(/C(C#N)=C\c3ccc(C(=O)O)cc3)[nH]c2c1 | n | n | n | n | n | n
C[C@@H]1CN([C@H](C)CO)C(=O)Cc2cc(N(C)C)ccc2O[C@H]1CN(C)S(=O)(=O)c1ccccc1 | x | n | x | x | x | x
O=C(NC[C@@H]1CC[C@@H]2[C@@H](CN2Cc2ccccc2F)O1)C1CCCCC1 | x | n | x | x | x | x
C[C@@H]1CN([C@@H](C)CO)C(=O)c2cc(NC(=O)CCC(F)(F)F)ccc2O[C@@H](C)CCCCO[C@H]1CN(C)C(=O)Nc1cccc2ccccc12 | x | n | x | x | x | x
O=C1/C(=C\c2cc(Cl)c(O)c(Cl)c2)SC(=S)N1Cc1ccccc1 | n | 28 | n | 59 | n | n
Cc1cc(C)c(S(=O)(=O)c2ccccc2)c(OC(=O)c2c(Cl)cc(Cl)cc2Cl)n1 | n | x | 42 | n | n | n
COc1cc(NC(=O)CSCC(=O)Nc2cccc(C(F)(F)F)c2)c(Cl)cc1Cl | n | n | 44 | n | n | n
SMILES | LMPTP block | CFTR F508del cor | SUMO1 PPI mod | DNMT1 inh | STEP inh | Scp-1 inhibitor
CCN1/C(=C/c2ccc3cc(C)ccc3[n+]2CC)Sc2ccc3sccc3c21 | 84 | x | 104 | n | n | n
CCOC(=O)c1c(C)oc2c1c(C=NCCO)c(O)c1ccccc12 | n | n | 46 | n | n | n
O=C(NC1CCC1)[C@@H]1[C@@H](CO)[C@@H]2Cn3c(ccc(-c4ccncc4)c3=O)[C@H]1N2CC1CC1 | x | n | x | x | x | x
CCc1ccc(S(=O)(=O)Nc2cc(SCC(=O)O)c(O)c3ccccc23)cc1 | n | n | 44.7 | n | n | n
Cc1ccc(S(=O)(=O)N2C[C@H]3[C@H]4C(=O)N(C)C(=O)[C@H]4CC(=O)[C@H]3[C@@H]2c2ccccc2F)cc1 | n | 8.4 | n | n | n | x
O=C(C[C@@H]1C[C@H]2c3cc(NC(=O)NC4CCCC4)ccc3O[C@H]2[C@@H](CO)O1)NCc1cccc(F)c1 | x | n | x | x | x | x
CCCNC(=O)N1C[C@@H]2[C@H](c3ccccc31)[C@@H](CO)N2C(=O)Nc1ccc(F)cc1 | x | n | x | x | x | x
C[C@H]1CN([C@@H](C)CO)S(=O)(=O)c2ccc(/C=C/c3ccccc3)cc2O[C@@H]1CN(C)C(=O)Nc1ccc(F)cc1 | x | 10 | x | x | x | x
Cc1ccccc1-c1ccc([C@@H]2[C@H](CO)N3CCCCN(C(=O)Nc4ccc(F)cc4)C[C@@H]23)cc1 | x | n | x | x | x | x
C[C@H](CO)N1C[C@H](C)[C@@H](CN(C)C(=O)NC2CCCCC2)Oc2ccc(NC(=O)Nc3cccc4ccccc34)cc2C1=O | x | n | x | x | x | x
COc1ccc(C(C)=O)cc1CS(=O)(=O)CC(=O)NCCc1c[nH]c2ccccc12 | n | 12.2 | n | n | n | n
NS(=O)(=O)c1ccc(NC(=O)c2cccc3cc4ccccc4nc23)cc1 | n | 18.5 | n | n | n | n
OC(CNCc1ccccc1)COCc1ccc(Cl)cc1 (stereo unspecified) | n | n | n | n | n | n
COc1ccccc1-c1cnc2c(c1)C(=O)N([C@@H](C)CO)C[C@H](C)[C@H](CN(C)Cc1cccc(F)c1)O2 | x | n | x | x | x | x
O=C([C@@H]1[C@@H](CO)[C@@H]2Cn3c(ccc(/C=C/c4ccccc4)c3=O)[C@@H]2N1CC1CC1)N1CCCCC1 | x | n | x | x | x | x
C[C@@H]1CCCCO[C@H](CN(C)Cc2ccc(C(=O)O)cc2)[C@H](C)CN([C@@H](C)CO)C(=O)c2cc(NC(=O)c3ccncc3)ccc2O1 | x | n | x | x | x | x
O=c1[nH]nc(CNc2ccc(O)cc2)c2ccccc12 | n | x | 55 | n | n | n
Cc1cc(/C=C(/C#N)c2nc3ccccc3[nH]2)c(C)n1-c1ccccc1C(=O)O | n | n | n | n | n | n
COc1ccc(/C=C2\C(=O)NC(=S)N2C(=O)c2ccc(C)cc2)cc1 | n | x | n | n | n | n
O=C(Cc1ccc(Cl)cc1)OCC(=O)c1ccc[nH]1 | n | 23 | n | n | n | n
COc1ccccc1N1CCN(C(c2cc3cc(C)ccc3[nH]c2=O)c2nnnn2C2CCCC2)CC1 (stereo unspecified) | n | x | 44.6 | n | n | n
CCCNC(=O)N1CC2(CN(CC3CCCCC3)C2)c2c(n(C)c3cc(OC)ccc23)[C@H]1CO | x | 9.3 | x | x | x | x
Cc1nn(C)c(C)c1N1C(=O)c2cccc3c(Br)ccc(c23)C1=O | n | x | n | n | n | n
